Data: ChEMBL document CHEMBL2034906, “Inhibition of tumor cells interacting with stromal cells by xanthones isolated from a Costa Rican Penicillium sp” (J Nat Prod, 2012)

Legend:
L-363 [1] = test: Cytotoxicity against human L363 cells after 48 hrs by luminometric analysis; assay type: functional, cell-based; conditions: L-363, 48 h
Summary of the method: (§1)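 Tumor cells were cultured without HS-5 stromal cells and treated with increasing compound concentrations for 48 h. Luciferin substrate was added, cultures were incubated 30 min, and bioluminescence was read on a luminometer. Signal was normalized to the non-treated control, with each condition in quadruplicate, and IC50 was calculated.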

[2] = Cytotoxicity against human Farage cells after 48 hrs by luminometric analysis; assay type: functional, cell-based; summary of the method: as §1
RPMI-8226 [3] = test: Cytotoxicity against human RPMI8226 cells after 48 hrs by luminometric analysis in presence of HS5 bone marrow stromal cells; assay type: functional, cell-based; conditions: RPMI-8226, 48 h
Summary of the method: (§2)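 Tumor cells were co-cultured with HS-5 bone marrow stromal cells. For non-adherent tumors, stroma was seeded overnight, then tumor cells were overlaid and treated the next day. For adherent tumors, stroma and tumor cells were plated together overnight, then treated. Cells received increasing compound concentrations for 48 h. Luciferin was added for 30 min and bioluminescence read. Signal was normalized to the untreated control, in quadruplicate, and IC50 was calculated.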

PC-3 [4] = test: Cytotoxicity against human PC3 cells after 48 hrs by luminometric analysis; assay type: functional, cell-based; conditions: PC-3, 48 h; summary of the method: as §1
NCI-H929 (Homo sapiens) [5] = test: Cytotoxicity against human NCI-H929 cells after 48 hrs by luminometric analysis; conditions: NCI-H929, 48 h
L-363 [6] = test: Cytotoxicity against human L363 cells after 48 hrs by luminometric analysis in presence of HS5 bone marrow stromal cells; assay type: functional, cell-based; conditions: L-363, 48 h; summary of the method: as §2
[7] = Cytotoxicity against human OCILY17R cells after 48 hrs by luminometric analysis in presence of HS5 bone marrow stromal cells; assay type: functional, cell-based; summary of the method: as §2
NCI-H929 (Homo sapiens) [8] = test: Cytotoxicity against human NCI-H929 cells after 48 hrs by luminometric analysis in presence of HS5 bone marrow stromal cells; conditions: NCI-H929, 48 h
[9] = Cytotoxicity against human KMS34 cells after 48 hrs by luminometric analysis; assay type: functional, cell-based; conditions: KMS-34, 48 h; summary of the method: as §1
RPMI-8226 [10] = test: Cytotoxicity against human RPMI8226 cells after 48 hrs by luminometric analysis; assay type: functional, cell-based; conditions: RPMI-8226, 48 h; summary of the method: as §1
[11] = Cytotoxicity against human KU-812F cells after 48 hrs by luminometric analysis; assay type: functional, cell-based; summary of the method: as §1
[12] = Cytotoxicity against human 8226/DOX40 cells after 48 hrs by luminometric analysis; assay type: functional, cell-based; summary of the method: as §1
[13] = Cytotoxicity against human MM1S cells after 48 hrs by luminometric analysis; assay type: functional, cell-based; conditions: MM1.S; summary of the method: as §1
[14] = Cytotoxicity against human 8226/DOX40 cells after 48 hrs by luminometric analysis in presence of HS5 bone marrow stromal cells; assay type: functional, cell-based; summary of the method: as §2
OPM-2 [15] = test: Cytotoxicity against human OPM2 cells after 48 hrs by luminometric analysis; assay type: functional, cell-based; conditions: OPM-2, 48 h; summary of the method: as §1
[16] = Cytotoxicity against human KMS34 cells after 48 hrs by luminometric analysis in presence of HS5 bone marrow stromal cells; assay type: functional, cell-based; conditions: KMS-34, 48 h; summary of the method: as §2
PC-3 [17] = test: Cytotoxicity against human PC3 cells after 48 hrs by luminometric analysis in presence of HS5 bone marrow stromal cells; assay type: functional, cell-based; conditions: PC-3, 48 h; summary of the method: as §2
[18] = Cytotoxicity against human MM1S cells after 48 hrs by luminometric analysis in presence of HS5 bone marrow stromal cells; assay type: functional, cell-based; conditions: MM1.S; summary of the method: as §2
MDA-MB-231 [19] = test: Cytotoxicity against human MDA-MB-231 cells after 48 hrs by luminometric analysis; assay type: functional, cell-based; conditions: MDA-MB-231, 48 h; summary of the method: as §1
[20] = Cytotoxicity against human OCI-My5 cells after 48 hrs by luminometric analysis; assay type: functional, cell-based; conditions: OCI-My5, 48 h; summary of the method: as §1
[21] = Cytotoxicity against human OCILY17R cells after 48 hrs by luminometric analysis; assay type: functional, cell-based; summary of the method: as §1
HT [22] = test: Cytotoxicity against human HT cells after 48 hrs by luminometric analysis in presence of HS5 bone marrow stromal cells; assay type: functional, cell-based; summary of the method: as §2
[23] = Cytotoxicity against human Farage cells after 48 hrs by luminometric analysis in presence of HS5 bone marrow stromal cells; assay type: functional, cell-based; summary of the method: as §2
[24] = Cytotoxicity against human KU-812F cells after 48 hrs by luminometric analysis in presence of HS5 bone marrow stromal cells; assay type: functional, cell-based; summary of the method: as §2
OPM-2 [25] = test: Cytotoxicity against human OPM2 cells after 48 hrs by luminometric analysis in presence of HS5 bone marrow stromal cells; assay type: functional, cell-based; conditions: OPM-2, 48 h; summary of the method: as §2
HT [26] = test: Cytotoxicity against human HT cells after 48 hrs by luminometric analysis; assay type: functional, cell-based; summary of the method: as §1
MDA-MB-231 [27] = test: Cytotoxicity against human MDA-MB-231 cells after 48 hrs by luminometric analysis in presence of HS5 bone marrow stromal cells; assay type: functional, cell-based; conditions: MDA-MB-231, 48 h; summary of the method: as §2
[28] = Cytotoxicity against human OCI-My5 cells after 48 hrs by luminometric analysis in presence of HS5 bone marrow stromal cells; assay type: functional, cell-based; conditions: OCI-My5, 48 h; summary of the method: as §2
[29] = Cytotoxicity against human HOBIT cells after 48 hrs by luminometric analysis; assay type: cell-based
[30] = Cytotoxicity against human SVGp12 cells after 48 hrs by luminometric analysis; assay type: cell-based; conditions: SVGp12, 48 h
[31] = Cytotoxicity against human THLE3 cells after 48 hrs by luminometric analysis; assay type: cell-based; conditions: THLE3, 48 h
RPMI-8226 [32] = test: Ratio of IC50 for human RPMI8226 cells in absence of HS5 bone marrow stromal cells to IC50 for human RPMI8226 in presence of HS5 bone marrow stromal cells; assay type: functional
[33] = Cytotoxicity against human HS5 cells after 48 hrs by luminometric analysis; assay type: cell-based; conditions: HS5, 48 h

| Compound | IC50 [2] | IC50 (RPMI-8226 [3]) | IC50 (PC-3 [4]) | IC50 (NCI-H929 (Homo sapiens) [5]) | IC50 (NCI-H929 (Homo sapiens) [8]) | IC50 (RPMI-8226 [10]) | IC50 [11] | IC50 [12] | IC50 [13] | IC50 [14] | IC50 (OPM-2 [15]) | IC50 (PC-3 [17]) | IC50 [18] | IC50 (MDA-MB-231 [19]) | IC50 (HT [22]) | IC50 [23] | IC50 [24] | IC50 (OPM-2 [25]) | IC50 (HT [26]) | IC50 (MDA-MB-231 [27]) | also measured |
| --- | --- | --- | --- | --- | --- | --- | --- | --- | --- | --- | --- | --- | --- | --- | --- | --- | --- | --- | --- | --- | --- |
| CC(=O)OC[C@]12Oc3c(-c4ccc5c(c4O)C(=O)C4=C(O)C[C@@H](C)[C@@H](OC(C)=O)[C@@]4(CO)O5)ccc(O)c3C(=O)C1=C(O)C[C@@H](C)[C@H]2OC(C)=O (relative stereo) | 12.4 µM | 8.9 µM | 122 µM | 54.5 µM | 35.2 µM | 12.9 µM | 14.6 µM | 15 µM | 37.1 µM | 21.6 µM | 12.7 µM | 66.3 µM | 47.1 µM | 43.4 µM | 9.9 µM | 10.5 µM | 24.2 µM | 10.5 µM | 10.8 µM | 34.2 µM | IC50 (L-363 [1]): 66 µM; IC50 (L-363 [6]): 79.4 µM; IC50 [7]: 47.4 µM; IC50 [9]: 22.6 µM; IC50 [16]: 55.6 µM; IC50 [20]: 18.8 µM; IC50 [21]: 31.1 µM; IC50 [28]: 47.7 µM |
| CC(=O)OC[C@]12Oc3cccc(O)c3C(=O)C1=C(O)C[C@@H](C)[C@H]2OC(C)=O (relative stereo) | 200 µM | 34 µM | 1380 µM | 188 µM | 94.8 µM | 71.6 µM | 44.9 µM | 11.6 µM | 168 µM | 24.2 µM | 42.8 µM | 216 µM | 186 µM | 164 µM | 34.9 µM | 38.7 µM | 95.9 µM | 44.8 µM | 100 µM | 118 µM | IC50 (L-363 [1]): 464 µM; IC50 (L-363 [6]): 199 µM; IC50 [7]: 293 µM; IC50 [9]: 153 µM; IC50 [16]: 199 µM; IC50 [20]: 158 µM; IC50 [21]: 1620 µM; IC50 [28]: 384 µM |
| CC(=O)O[C@@H]1[C@H](C)CC(O)=C2C(=O)c3c(ccc(-c4ccc5c(c4O)C(=O)C4=C(O)C[C@@H](C)[C@@H](OC(C)=O)[C@@]4(CO)O5)c3O)O[C@@]21CO [DICERANDROL A] | 15.6 µM |  | 100 µM | 42.5 µM | 22.9 µM |  | 24.6 µM | 22.8 µM | 28.9 µM | 36.9 µM |  | 71.7 µM | 33.3 µM | 43.3 µM |  | 14.8 µM | 46.6 µM |  |  | 38.4 µM |  |
| CC(=O)OC[C@]12Oc3ccc(-c4ccc5c(c4O)C(=O)C4=C(O)C[C@@H](C)[C@@H](OC(C)=O)[C@@]4(CO)O5)c(O)c3C(=O)C1=C(O)C[C@@H](C)[C@H]2OC(C)=O [DICERANDROL B] | 1.6 µM | 1.2 µM | 34 µM | 10.2 µM | 3.4 µM | 2.4 µM | 2.7 µM | 2.2 µM | 7.3 µM | 2.3 µM | 1.9 µM | 14.1 µM | 8 µM | 8.5 µM | 1.3 µM | 1.3 µM | 3.6 µM | 1.5 µM | 1.2 µM | 5.5 µM | IC50 (L-363 [1]): 16.7 µM; IC50 [7]: 5.2 µM; IC50 [9]: 5.5 µM; IC50 [29]: 9.2 µM; IC50 [16]: 9.3 µM; IC50 [30]: 13.7 µM; IC50 [20]: 2.8 µM; IC50 [31]: 10 µM; IC50 [21]: 4.6 µM; Ratio IC50 (RPMI-8226 [32]): 2; IC50 [33]: 13 µM; IC50 [28]: 5.7 µM |
| CC(=O)OC[C@]12Oc3ccc(-c4ccc5c(c4O)C(=O)C4=C(O)C[C@@H](C)[C@@H](OC(C)=O)[C@@]4(COC(C)=O)O5)c(O)c3C(=O)C1=C(O)C[C@@H](C)[C@H]2OC(C)=O [DICERANDROL C] | 3.5 µM | 2.8 µM | 121 µM | 10.8 µM | 5.4 µM | 4.8 µM | 7.1 µM | 10 µM | 14.7 µM | 13.9 µM | 4.8 µM | 45.2 µM | 20.8 µM | 18.1 µM | 4 µM | 3.3 µM | 14.3 µM | 7.5 µM | 2.1 µM | 13.3 µM |  |
